Laboratory results taken from ChEMBL document CHEMBL2176901, “Pyrrolo[3,4-h]quinolinones a new class of photochemotherapeutic agents” (Bioorg Med Chem, 2011).
pIC50: −log10 of the molar value. The source made the active and inactive calls. The rule behind the calls is not given here.

Columns and labels:
MCF7 [1] = test: Phototoxicity in 2.5 J/cm'2 UV-A irradiated human MCF7 cells after 72 hrs by MTT assay; format: functional, cell-based; settings: MCF7, light or radiation study
In short: (§1)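 HL-60 and Jurkat (8×10³/well, RPMI-1640) and MCF-7, LoVo, NCTC-2544 (5×10³/well; DMEM or Ham's F12) preincubated 18 h at 37 °C, 5% CO₂. Compound in DMSO diluted in HBSS pH 7.2, 30 min at 37 °C, then UV-A at 2.5 or 3.75 J/cm². Medium replaced, 72 h incubation, MTT read-out. IC50 as mean ± SEM of three experiments.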

Jurkat [2] = test: Induction of lipid peroxidation in 3.75 J/cm'2 UV-A irradiated human Jurkat cells assessed as increase in TBARS formation after 24 hrs by thiobarbituric acid assay; format: functional, cell-based
In short: (§2)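 Lipid peroxidation measured as MDA–thiobarbituric acid adducts, with BHT added to samples; calibrated to a 1,1,3,3-tetraethoxypropane standard curve; protein by Peterson method.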

MCF7 [3] = test: Phototoxicity in 3.75 J/cm'2 UV-A irradiated human MCF7 cells after 72 hrs by MTT assay; format: functional, cell-based; settings: MCF7, light or radiation study
In short: (§3)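 Seeded at 5 × 10³ cells/well with 10% FBS: MCF-7 and NCTC-2544 in DMEM, LoVo in Ham's F12. Pre-incubated 18 h at 37 °C, 5% CO2. Compound (DMSO stock diluted in HBSS pH 7.2) was applied for 30 min at 37 °C, then UV-A irradiation (mainly 365 nm, 4.0 mW/cm²). Medium was restored for 72 h before MTT. IC50 is the mean ± SEM of three experiences.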

[4] = Phototoxicity in 3.75 J/cm'2 UV-A irradiated human NCTC-2544 cells after 72 hrs by MTT assay; format: functional, cell-based; settings: NCTC-2544, light or radiation study; in short: as §3
HL-60 [5] = test: Phototoxicity in 3.75 J/cm'2 UV-A irradiated human HL60 cells after 72 hrs by MTT assay; format: functional, cell-based; settings: HL-60, light or radiation study; in short: as §1
Jurkat [6] = test: Cell cycle arrest in UV-A irradiated human Jurkat cells assessed as accumulation at G2/M phase at 5 uM after 24 hrs by propidium iodide based flow cytometry (reference value: 10.3 %); format: functional
In short: (§4)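 Exponentially growing Jurkat cells (5×10^5) irradiated with UV-A (365 nm lamp, 2.5 J/cm²) in presence of compound. After 24 h: fixed in ice-cold 70% ethanol, lysed with RNAse A, stained with PI (10 µg/ml), analysed by flow cytometry. Phases calculated on living cells; subG1 is hypodiploid DNA peak.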

Nucleic Acid [7] = test: Binding affinity to salmon testes DNA at drug/DNA ratio of 0.02 by linear dichroism analysis; format: nucleic-acid assay; settings: Salmonidae
In short: (§5)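 Flow linear dichroism in 10 mM phosphate buffer pH 7.2. Samples oriented in a rotating cylindrical cuvette (0.14 cm path, 800 rpm) at several drug/DNA ratios.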

Jurkat [8] = test: Cell cycle arrest in UV-A irradiated human Jurkat cells assessed as accumulation at G2/M phase at 10 uM after 24 hrs by propidium iodide based flow cytometry (reference value: 10.3 %); format: functional; in short: as §4
LoVo [9] = test: Phototoxicity in 3.75 J/cm'2 UV-A irradiated human LoVo cells after 72 hrs by MTT assay; format: functional, cell-based; settings: light or radiation study; in short: as §3
Jurkat [10] = test: Phototoxicity in 3.75 J/cm'2 UV-A irradiated human Jurkat cells after 72 hrs by MTT assay; format: functional, cell-based; settings: light or radiation study
In short: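 Jurkat cells (8 × 10³/well) in RPMI-1640 with 10% FBS, held 18 h at 37 °C, 5% CO2. Compound stock in DMSO was diluted in HBSS pH 7.2 and added for 30 min at 37 °C. Cells were UV-A irradiated (lamp mainly 365 nm, 4.0 mW/cm²), then returned to medium for 72 h. MTT readout. IC50 is the mean ± SEM of three experiences.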

Jurkat [11] = test: Cell cycle arrest in UV-A irradiated human Jurkat cells assessed as accumulation at G1 phase at 5 uM after 24 hrs by propidium iodide based flow cytometry (reference value: 64.4 %); format: functional; in short: as §4
Jurkat [12] = test: Induction of lipid peroxidation in 2.5 J/cm'2 UV-A irradiated human Jurkat cells assessed as increase in TBARS formation after 24 hrs by thiobarbituric acid assay; format: functional, cell-based; in short: as §2
Jurkat [13] = test: Cell cycle arrest in UV-A irradiated human Jurkat cells assessed as accumulation at S phase at 5 uM after 24 hrs by propidium iodide based flow cytometry (reference value: 25.3 %); format: functional; in short: as §4
Jurkat [14] = test: Cell cycle arrest in UV-A irradiated human Jurkat cells assessed as accumulation at Sub G1 phase at 5 uM after 24 hrs by propidium iodide based flow cytometry (reference value: 0.1 %); format: functional; in short: as §4
Nucleic Acid [15] = test: Binding affinity to salmon testes DNA at drug/DNA ratio of 0.03 by linear dichroism analysis; format: nucleic-acid assay; settings: Salmonidae; in short: as §5
Nucleic Acid [16] = test: Binding affinity to salmon testes DNA at 10 uM by fluorescence titration; format: nucleic-acid assay; settings: Salmonidae
In short: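 Fluorimetric titration of compound (10 μM) with increasing stDNA (0 to 100 μM) in 10 mM phosphate buffer pH 7.2; quenching of compound fluorescence monitored.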

Jurkat [17] = test: Cell cycle arrest in UV-A irradiated human Jurkat cells assessed as accumulation at G1 phase at 10 uM after 24 hrs by propidium iodide based flow cytometry (reference value: 64.4 %); format: functional; in short: as §4
Jurkat [18] = test: Cell cycle arrest in UV-A irradiated human Jurkat cells assessed as accumulation at Sub G1 phase at 10 uM after 24 hrs by propidium iodide based flow cytometry (reference value: 0.1 %); format: functional; in short: as §4
Nucleic Acid [19] = test: Binding affinity to salmon testes DNA at drug/DNA ratio of 0.01 by linear dichroism analysis; format: nucleic-acid assay; settings: Salmonidae; in short: as §5
[20] = Photodegradation of the compound in DMSO assessed as formation of photoproducts at 20 uM at 1.3 to 15.2 J/cm'2 UV-A irradiation; format: physicochemical
In short: (§6)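 Compound solutions at 20 μM in DMSO exposed to increasing UV-A doses (HPW 125 lamps, mainly 365 nm, 4.0 mW cm⁻²). Absorption spectra recorded after each dose; isosbestic points noted.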

LoVo [21] = test: Phototoxicity in 2.5 J/cm'2 UV-A irradiated human LoVo cells after 72 hrs by MTT assay; format: functional, cell-based; settings: light or radiation study; in short: as §1
Jurkat [22] = test: Phototoxicity in 2.5 J/cm'2 UV-A irradiated human Jurkat cells after 72 hrs by MTT assay; format: functional, cell-based; settings: light or radiation study; in short: as §1
HL-60 [23] = test: Phototoxicity in 2.5 J/cm'2 UV-A irradiated human HL60 cells after 72 hrs by MTT assay; format: functional, cell-based; settings: HL-60, light or radiation study; in short: as §1
[24] = Phototoxicity in 2.5 J/cm'2 UV-A irradiated human NCTC-2544 cells after 72 hrs by MTT assay; format: functional, cell-based; settings: NCTC-2544, light or radiation study; in short: as §1
Jurkat [25] = test: Cell cycle arrest in UV-A irradiated human Jurkat cells assessed as accumulation at S phase at 10 uM after 24 hrs by propidium iodide based flow cytometry (reference value: 25.3 %); format: functional; in short: as §4
[26] = Photodegradation of the compound in DMSO assessed as formation of photoproducts at 20 uM at 1.3 to 14.3 J/cm'2 UV-A irradiation; format: physicochemical; in short: as §6
Jurkat [27] = test: Induction of apoptosis in UV-A irradiated human Jurkat cells assessed as loss of mitochondrial membrane potential after 6 hrs by cytofluorimetric analysis; format: functional, cell-based
In short: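 Jurkat cells 6, 12 and 24 h after UV-A (2.5 J/cm²) with compound, resuspended in HBSS with JC-1 (1 μg/ml). Green (FL1) and orange (FL2) fluorescence collected by flow cytometry, ≥10000 events; cells with monomeric JC-1 counted as collapsed potential. Mean ± SEM of three experiments.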

Jurkat [28] = test: Induction of apoptosis in UV-A irradiated human Jurkat cells assessed as increase in number of damaged lysosomes after 6 to 24 hrs by acridine orange- based flow cytometry; format: functional, cell-based
In short: (§7)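 Lysosomal stability in Jurkat cells 6, 12 and 24 h after UV-A (2.5 J/cm²) with compound. Cells resuspended in RPMI-1640 with 1 µM acridine orange; flow cytometry, excitation 488 nm, emission in FL3. Mean ± SEM of three experiments.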

Jurkat [29] = test: Induction of apoptosis in UV-A irradiated human Jurkat cells assessed as increase in number of damaged lysosomes at 5 to 10 uM by acridine orange-based flow cytometry; format: functional, cell-based; in short: as §7

Row | SMILES | pIC50 (MCF7 [1]) | Activity (Jurkat [2]) | pIC50 (MCF7 [3]) | pIC50 [4] | pIC50 (HL-60 [5]) | Activity (Jurkat [6]) [%] | Activity (Nucleic Acid [7]) | Activity (Jurkat [8]) [%] | pIC50 (LoVo [9]) | pIC50 (Jurkat [10]) | Activity (Jurkat [11]) [%] | Activity (Jurkat [12]) | Activity (Jurkat [13]) [%] | Activity (Jurkat [14]) [%] | Activity (Nucleic Acid [15]) | Activity (Nucleic Acid [16]) | pIC50 (LoVo [21]) | pIC50 (Jurkat [22]) | pIC50 (HL-60 [23]) | pIC50 [24] | other results
1 | COc1nc2c(cc1S(=O)(=O)c1ccccc1)CCc1cn(C)cc1-2 | 5.60 | Dose-dependent effect | 5.70 | 5.96 | 6.05 | 5 | inactive | 9.5 | 6.05 | 6.70 | 49.6 | Dose-dependent effect | 45.4 | 4 | inactive | inactive | 5.72 | 6.00 | 5.80 | 5.31 | Activity (Jurkat [17]): 40.1%; Activity (Jurkat [18]): 15.9%; Activity (Nucleic Acid [19]): inactive; Stability [20]: Unstable; Activity (Jurkat [25]): 50.4%
2 | Cc1c2c(cn1Cc1ccccc1)CCc1cc(S(=O)(=O)c3ccccc3)c(=O)[nH]c1-2 | < 4.70 |  | 5.11 | 4.84 | 5.60 |  |  |  | < 4.70 | 5.52 |  |  |  |  |  |  | < 4.70 | 4.89 | 5.40 | < 4.70 | Stability [26]: Unstable
3 | CCOC(=O)c1c2c(c(C)n1Cc1ccccc1)-c1[nH]c(=O)c(S(=O)(=O)c3ccccc3)cc1CC2 | 5.48 | Dose-dependent effect | 5.85 | 5.60 | 6.10 | 4.4 | inactive | 0.8 | 5.64 | 5.72 | 53.8 | Dose-dependent effect | 41.8 | 3.8 | inactive | inactive | 5.40 | 5.54 | 5.92 | 5.40 | Activity (Jurkat [27]): Active; Activity (Jurkat [28]): Active; Activity (Jurkat [17]): 44.8%; Activity (Jurkat [18]): 12.5%; Activity (Nucleic Acid [19]): inactive; Activity (Jurkat [29]): Active; Activity (Jurkat [25]): 54.4%
